Here are results for 14 compounds from PubChem BioAssay.

SMILES strings stand for the structures. Active and inactive are the calls of the source.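 Rule for the calls, unless noted: active = GFP response above 150% of the DMSO level; inconclusive = fewer than 70 events counted for a yeast strain; inactive = the rest.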

Assay [1] is described as follows: RPL19A-GFP modulators, yeast TOR pathway, confirmation, cell-based, S. cerevisiae, flow cytometry, cherry picks, mother/daughter gates (AID 2270;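 active = GFP response below 50% of the DMSO control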). To be noted: S. cerevisiae RPL19A-GFP strain, 3 h, at 10 µM, stronger effect = lower value, 100 = same GFP as DMSO wells. (In general: In flow cytometry, cells or beads pass a laser one at a time.)
A short description of assay [2]: LAP4-GFP expression modulators in yeast, confirmation, cell-based, cherry picks, flow cytometry, mother/daughter gates (AID 2271;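 active = GFP response above 150% of the DMSO control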;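 note: ratio of sample to DMSO plate mean so 100% equals DMSO level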). The conditions noted are these: S. cerevisiae LAP4-GFP strain, 3 h, at 10 µM, stronger effect = higher value, 100 means same as DMSO control. Put shortly:
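material = Alexa 633-stained baker's yeast GFP-fusion strain | amount = 0.2 OD600 cells | schedule = 30 °C, 3 h compound incubation, rotating | signal = GFP by flow cytometry | measure = per-gate (all, mother, daughter) GFP response vs DMSO | controls = positive rapamycin (400 ng/mL), negative DMSO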

Assay [3] can be described thus: modulators of MEP2-GFP levels in yeast, confirmation, S. cerevisiae, flow cytometry GFP, cherry picks (AID 2272;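 active = GFP response above 150% of the DMSO control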;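 note: ratio of well signal to plate DMSO mean so 100% equals DMSO level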). The conditions noted are these: S. cerevisiae MEP2-GFP strain, 3 h, at 10 µM, stronger effect = higher value.
Assay [4] can be described thus: AGP1-GFP expression modulators, hit retest, confirmation, cell-based, flow cytometry, S. cerevisiae, cherry picks (AID 2273).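 Note: median GFP channel fluorescence over the whole cell population gate.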 The conditions noted are these: S. cerevisiae AGP1-GFP strain, 3 h, at 10 µM.
The nature of assay [5]: modulators of CIT2-GFP expression in yeast, confirmation, S. cerevisiae, GFP fusion, cherry picks, mother/daughter gates (AID 2274). To be noted: S. cerevisiae CIT2-GFP strain, flow cytometry, 3 h, at 10 µM, stronger effect = higher value.
The mark [6] stands for this setting: measured here: daughter cell gate.
Setting [7] is: measured here: mother cell gate.
The mark [8] stands for this setting: measured here: daughter cell gate response.
The mark [9] stands for this setting: measured here: mother cell gate response.

As to `Cc1nc2ccccc2c(=O)n1/N=C/c1ccc([N+](=O)[O-])o1`, the GFP response vs DMSO in assay [1] was 104% (inactive); in assay [1] (setting [6]), 108%; in assay [1] (setting [7]), 104%; in assay [3], 116% (inactive). Besides, the GFP response relative to DMSO in assay [2] was 121% (inactive); in assay [2] (setting [8]), 120%; in assay [2] (setting [9]) it was 121%. Besides, the GFP response, % of DMSO was 102% (inactive) in assay [4], 121% (inactive) in assay [5], 128% in assay [5] (setting [6]) and 115% in assay [5] (setting [7]).

In the case of `Cc1ccc(S(=O)(=O)c2ncccc2[N+](=O)[O-])cc1`, the GFP response vs DMSO was 92.2% (inactive) in assay [1], 93.2% in assay [1] (setting [6]), 89.1% in assay [1] (setting [7]) and 105% (inactive) in assay [3]. Further, the GFP response relative to DMSO in assay [2] is 129% (inactive); in assay [2] (setting [8]) it was 123%; in assay [2] (setting [9]), 131%. The GFP response, % of DMSO in assay [4] is 109% (inactive); in assay [5], 94.4% (inactive); in assay [5] (setting [6]), 97.4%; in assay [5] (setting [7]) it was 91.9%.

In the case of `O=C(Nc1cccc(O)c1)c1ccccc1`, the GFP response vs DMSO in assay [1] was 94.6% (inactive); in assay [1] (setting [6]), 96.1%; in assay [1] (setting [7]) it was 96.4%; in assay [3], 98.3% (inactive). Besides, the results for the GFP response relative to DMSO in assay [2], in assay [2] (setting [8]) and in assay [2] (setting [9]) were 95.4% (inactive), 97.6% and 95.1%, respectively. Besides, the GFP response, % of DMSO in assay [4] was 101% (inactive); in assay [5] it was 98.3% (inactive); in assay [5] (setting [6]), 101%; in assay [5] (setting [7]) it was 97.3%.

For the compound `CC(=O)Nc1ccc(-c2csc(NC(=O)c3ccc(C)o3)n2)cc1`, the GFP response vs DMSO in assay [1] is 98.4% (inactive); in assay [1] (setting [6]) it was 98.1%; in assay [1] (setting [7]), 99.8%; in assay [3], 100% (inactive). The GFP response relative to DMSO is 97.9% (inactive) in assay [2], 99.2% in assay [2] (setting [8]) and 98.3% in assay [2] (setting [9]). In addition, the GFP response, % of DMSO in assay [4] was 98.3% (inactive); in assay [5], 105% (inactive); in assay [5] (setting [6]) it was 106%; in assay [5] (setting [7]), 104%.

With `COc1ccc(C(=O)/C=C2/C(=O)Nc3ccccc32)cc1OC`, the GFP response vs DMSO in assay [1] is 98.2% (inactive); in assay [1] (setting [6]), 98.8%; in assay [1] (setting [7]) it was 99.3%; in assay [3], 99.5% (inactive). The GFP response relative to DMSO is 97.7% (inactive) in assay [2], 96.5% in assay [2] (setting [8]) and 97.5% in assay [2] (setting [9]). Further, the GFP response, % of DMSO in assay [4] was 97.5% (inactive); in assay [5], 95% (inactive); in assay [5] (setting [6]), 94.6%; in assay [5] (setting [7]), 93.3%.

Consider `O=C(Nc1cccc(C(F)(F)F)c1)Oc1ccc(Cl)c2cccnc12`, for which the GFP response vs DMSO in assay [1] is 98% (inactive); in assay [1] (setting [6]), 97.6%; in assay [1] (setting [7]), 98.2%; in assay [3] it was 103% (inactive). For the same compound, the values for the GFP response relative to DMSO in assay [2], in assay [2] (setting [8]) and in assay [2] (setting [9]) were 110% (inactive), 108% and 111%, respectively. The GFP response, % of DMSO in assay [4] is 99.3% (inactive); in assay [5], 108% (inactive); in assay [5] (setting [6]) it was 110%; in assay [5] (setting [7]) it was 107%.

Consider `CCOc1cc(/C=C2\C(=N)N3N=C(S(=O)(=O)CC)SC3=NC2=O)ccc1OC(=O)c1ccco1`, for which the GFP response vs DMSO in assay [1] was 104% (inactive); in assay [1] (setting [6]), 104%; in assay [1] (setting [7]) it was 105%; in assay [3], 104% (inactive). The GFP response relative to DMSO in assay [2] is 89% (inactive); in assay [2] (setting [8]), 92.5%; in assay [2] (setting [9]), 90.1%. Besides, the GFP response, % of DMSO in assay [4] was 100% (inactive); in assay [5] it was 115% (inactive); in assay [5] (setting [6]), 113%; in assay [5] (setting [7]), 113%.

Consider `COc1cccc(C(=O)Nc2ccccc2)c1`, for which the GFP response vs DMSO in assay [1] is 98.2% (inactive); in assay [1] (setting [6]), 97.4%; in assay [1] (setting [7]), 96.7%; in assay [3] it was 105% (inactive). Also, the GFP response relative to DMSO was 106% (inactive) in assay [2], 102% in assay [2] (setting [8]) and 106% in assay [2] (setting [9]). Moreover, the GFP response, % of DMSO in assay [4] is 95.2% (inactive); in assay [5], 94% (inactive); in assay [5] (setting [6]) it was 93.6%; in assay [5] (setting [7]), 92.6%.

Take `CC(C)Nc1nc(-c2ccccc2)nnc1-c1ccccc1`: the GFP response vs DMSO in assay [1] is 98.5% (inactive); in assay [1] (setting [6]), 98.4%; in assay [1] (setting [7]), 97.7%; in assay [3], 106% (inactive). The GFP response relative to DMSO was 107% (inactive) in assay [2], 102% in assay [2] (setting [8]) and 109% in assay [2] (setting [9]). For the same compound, the GFP response, % of DMSO in assay [4] is 96.1% (inactive); in assay [5], 98.6% (inactive); in assay [5] (setting [6]), 97.6%; in assay [5] (setting [7]), 98.2%.

`COc1cccc(-c2noc(-c3cccnc3)n2)c1`: the GFP response vs DMSO was 97.2% (inactive) in assay [1], 97.1% in assay [1] (setting [6]), 96.3% in assay [1] (setting [7]) and 101% (inactive) in assay [3]. The figures for the GFP response relative to DMSO in assay [2], in assay [2] (setting [8]) and in assay [2] (setting [9]) were 102% (inactive), 102% and 100%, respectively. Also, the GFP response, % of DMSO was 97.3% (inactive) in assay [4], 103% (inactive) in assay [5], 105% in assay [5] (setting [6]) and 102% in assay [5] (setting [7]).

Regarding `COc1ccccc1N1CCN(C(=O)c2ccccc2Oc2ccccc2)CC1`, the GFP response vs DMSO in assay [1] was 96.7% (inactive); in assay [1] (setting [6]), 97%; in assay [1] (setting [7]) it was 95.2%; in assay [3] it was 101% (inactive). Besides, the GFP response relative to DMSO in assay [2] was 91.8% (inactive); in assay [2] (setting [8]), 92.9%; in assay [2] (setting [9]) it was 87.3%. The GFP response, % of DMSO was 98.6% (inactive) in assay [4], 98.6% (inactive) in assay [5], 97.6% in assay [5] (setting [6]) and 93.8% in assay [5] (setting [7]).

Take `O=C(c1ccccc1F)N1CCN(c2cccc(C(F)(F)F)c2)CC1`: the GFP response vs DMSO is 98.2% (inactive) in assay [1], 97.6% in assay [1] (setting [6]), 96.5% in assay [1] (setting [7]) and 108% (inactive) in assay [3]. Further, the GFP response relative to DMSO was 97.7% (inactive) in assay [2], 101% in assay [2] (setting [8]) and 96.4% in assay [2] (setting [9]). Further, the GFP response, % of DMSO in assay [4] is 106% (inactive); in assay [5], 95.8% (inactive); in assay [5] (setting [6]), 97.6%; in assay [5] (setting [7]), 94.9%.

As for `O=S(=O)(Nc1nc2ccccc2nc1Cl)c1ccc2ccccc2c1`, the GFP response vs DMSO in assay [1] is 98.4% (inactive); in assay [1] (setting [6]) it was 97.9%; in assay [1] (setting [7]) it was 98.1%; in assay [3] it was 96.8% (inactive). The GFP response relative to DMSO in assay [2] is 95.7% (inactive); in assay [2] (setting [8]), 92.6%; in assay [2] (setting [9]), 97.3%. In addition, the GFP response, % of DMSO in assay [4] was 95.9% (inactive); in assay [5] it was 88.6% (inactive); in assay [5] (setting [6]) it was 88.4%; in assay [5] (setting [7]), 88.2%.

On to `CCOc1ccc(Nc2ccc(C(=O)O)cc2[N+](=O)[O-])cc1`, for which the GFP response vs DMSO is 102% (inactive) in assay [1], 98.4% in assay [1] (setting [6]), 104% in assay [1] (setting [7]) and 101% (inactive) in assay [3]. Besides, the GFP response relative to DMSO in assay [2] is 101% (inactive); in assay [2] (setting [8]), 99.1%; in assay [2] (setting [9]), 100%. The GFP response, % of DMSO is 97.8% (inactive) in assay [4], 98.8% (inactive) in assay [5], 95.6% in assay [5] (setting [6]) and 96.8% in assay [5] (setting [7]).
